Assay results taken from ChEMBL document CHEMBL3046311, “Synthesis and antifungal activities of alkyl N-(1,2,3-thiadiazole-4-carbonyl) carbamates and S-alkyl N-(1,2,3-thiadiazole-4-carbonyl) carbamothioates” (2005).

Tests used:
Format in all cases: functional
Conditions in all cases: read-out: GI
Alternaria kikuchiana [1] = assay: Fungistatic activity against Alternaria kikuchiana assessed as inhibition of mycelial growth measured at 50 ug/mL at 28 degC after 72 hr relative to control
Method in brief: (§1)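 Compounds in acetone at stock levels of 500 and 50 µg/mL; 1 mL of stock mixed into 9 mL thawed potato dextrose agar at 50 °C and poured. Solidified plates were inoculated with a 4 mm mycelial disk, inverted, and held at 28 °C for 72 h. Water served as negative control, in triplicate. Inhibition was calculated as (C−T)/C × 100% from colony radii.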

Fusarium graminearum [2] = assay: Fungistatic activity against Fusarium graminearum assessed as inhibition of mycelial growth measured at 5 ug/mL at 28 degC after 72 hr relative to control
Method in brief: (§2)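 Poisoned-food plate assay with Gibberella zeae. Compound in acetone (500 or 50 µg/mL stocks) is mixed 1:9 with molten potato dextrose agar at 50 °C and poured. Once set, plates are inoculated with a 4 mm mycelium disk, inverted, and held 72 h at 28 °C. Water is the negative control, run in triplicate. Colony radius is measured, and inhibition = (C−T)/C × 100%.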

Fusarium graminearum [3] = assay: Fungistatic activity against Fusarium graminearum assessed as inhibition of mycelial growth measured at 50 ug/mL at 28 degC after 72 hr relative to control; method in brief: as §2
Alternaria kikuchiana [4] = assay: Fungistatic activity against Alternaria kikuchiana assessed as inhibition of mycelial growth measured at 5 ug/mL at 28 degC after 72 hr relative to control; method in brief: as §1

| SMILES | inhibition of growth at 50 µg/mL (Alternaria kikuchiana [1]) [%] | inhibition of growth at 5 µg/mL (Fusarium graminearum [2]) [%] | inhibition of growth at 50 µg/mL (Fusarium graminearum [3]) [%] | inhibition of growth at 5 µg/mL (Alternaria kikuchiana [4]) [%] |
| --- | --- | --- | --- | --- |
| CCCCOC(=O)NC(=O)c1csnn1 | 50 | 6 | 11 | 23 |
| CCCCCOC(=O)NC(=O)c1csnn1 | 45 | 4 | 42 | 36 |
| CC(C)CCOC(=O)NC(=O)c1csnn1 | 50 | 15 | 100 | 25 |
| CCCCCCOC(=O)NC(=O)c1csnn1 | 90.7 | 23 | 92 | 54 |
| CCCCCCCOC(=O)NC(=O)c1csnn1 | 50 | 78 | 92 | 20 |
| CCCCCCCCOC(=O)NC(=O)c1csnn1 | 50 | 63 | 81 | 20 |
| CCCCCCCCCOC(=O)NC(=O)c1csnn1 | 50 | 23 | 60 | 27 |
| CCCCCCCCCCOC(=O)NC(=O)c1csnn1 | 54 | 42 | 75 | 54 |
| CCCCCCCCCCCOC(=O)NC(=O)c1csnn1 | 40 | 59 | 78 | 10 |
| O=C(NC(=O)c1csnn1)OC1CCCCC1 | 59 | 0 | 17 | 32 |
| CCCCCCCCCCCCCCOC(=O)NC(=O)c1csnn1 | 50 | 0 | 100 | 15 |
| CCCCCCCCCCCCCCCCOC(=O)NC(=O)c1csnn1 | 27 | 0 | 67 | 14 |
| O=C(NC(=O)c1csnn1)OCCCCCCCCCCBr | 41 | 25 | 42 | 0 |
| O=C(NC(=O)c1csnn1)OCCCCCCCCCCCCBr | 36 | 6 | 21 | 13 |
| CCCSC(=O)NC(=O)c1csnn1 | 36 | 27 | 54 | 9 |
| CCCCSC(=O)NC(=O)c1csnn1 | 36 | 0 | 10 | 32 |
| CCCCCCSC(=O)NC(=O)c1csnn1 | 27 | 25 | 75 | 4 |
| CCCCCCCSC(=O)NC(=O)c1csnn1 | 32 | 12 | 35 | 4 |
| CCCCCCCCSC(=O)NC(=O)c1csnn1 | 18 | 10 | 31 | 0 |
